The conditions of data set [1]: rabbits, administered topically via ocular route; ref 25 (Yamamoto et al., 1989); cited from earlier work.
Data set [2] concerns New Zealand albino rabbits. As to the kind of experiment: In vivo tolerance study. The conditions noted are these: rabbit eye, scale 0-3, n = 3. A digest of the protocol: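 Male New Zealand albino rabbits (1.5–2.0 kg) free of ocular inflammation, housed at 25 ± 2 °C, 75% RH, 12:12 h light cycle. Nine animals were split into three groups of three. […] Macroscopic signs were graded at 0.5, 4.0 and 16.0 h, and scores were summed into an overall irritation index.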

The nature of a further data set: Pharmacokinetic study. Type of data set: in vivo. The conditions noted are these: rabbit plasma, n = 3; for T max: 5 IU kg^−1, HPLC; for AUC0–12: 5 IU kg^−1, trapezoidal method, mean ± SD.
Data set [3] relates to diabetic rabbits (streptozotocin). As to the kind of experiment: In vivo anti-diabetic study. The conditions noted are these: at 4 h, subcutaneous injection, n = 3. Further details: species or system rabbit. The procedure, abridged: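 Male New Zealand albino rabbits (1.5–2.0 kg) made diabetic by intravenous streptozotocin (65 mg kg−1, in citrate buffer pH 5.0) given in the evening for three days. Baseline blood glucose was taken on day 1 after overnight fasting. Blood glucose was followed over time and expressed as % of initial level, n = 3 per group.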

Setting [4] is: 0.5 h after single instillation of 50 μl.
The mark [5] stands for this setting: 4.0 h after single instillation of 50 μl.
Setting [6] is: 16.0 h after single instillation of 50 μl.

Consider insulin, for which the bioavailability entry in data set [1] is on record as “less than 1%”.
In data set [2] (setting [4]), Insulin [Plain insulin solution] gave a Conjunctiva grade of 0, a Cornea grade of 0, a Discharge grade of 0 and a Lids grade of 0. In data set [2] (setting [5]), this substance displayed a Conjunctiva grade of 0, a Cornea grade of 0, a Discharge grade of 1 and a Discomfort grade of 0. For the same substance, in data set [2] (setting [5]), the Lids grade is listed as 0. Moreover, in data set [2] (setting [6]), the Conjunctiva grade is on record as 0, the Cornea grade came out at 0, the Discharge grade stood at 0 and the Discomfort grade stood at 0. For the same substance, in data set [2] (setting [6]), the Lids grade stood at 0. In “Pharmacokinetic study” (ocular instillation), the T max was found to be 19.8 min and the “AUC0–12” value was 1.87 ± 1.7 µg·h/mL.
Take “Subcutaneous insulin injection: subcutaneous injection of human insulin solution”: the “drop in blood glucose level” value in data set [3] was 71.08 ± 3.24. Moreover, in the data set “Pharmacokinetic study” (subcutaneous injection), the T max was 30 min and the “AUC0–12” value was found to be 197.38 ± 2.76 µg·h/mL.
